Experimental data as given in paper PMC8799877 (Acta Pharmaceutica Sinica. B, 2021).

How the values were obtained:
[1] = target: BRD4(2) (Homo sapiens, UniProt O60885); assay: HTRF bromodomain binding assay, BRD4
[2] = target: BRD4(1) (Homo sapiens, UniProt O60885); assay: HTRF bromodomain binding assay, BRD4
[3] = target: BRD4 (Rattus norvegicus, UniProt A0A8I6A216); assay: Cellular thermal shift assay; format: cell-based; conditions: NRCFs, 10 μmol/L, 4 h, heated from 43 to 61 °C
[4] = system: NRCFs; assay: Ang II-induced cardiac fibroblast activation; format: cell-based, rat; conditions: immunofluorescent staining
Method in brief: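 Treated neonatal rat cardiac fibroblasts fixed in 4% paraformaldehyde overnight, permeabilised with 0.1% Triton X-100 10 min, blocked in 5% BSA 20 min. Anti-α-SMA (1:300) at 4 °C overnight, then Alexa Fluor 488 goat anti-rabbit IgG (1:200) 2 h in the dark, DAPI 15 min. Imaged by laser confocal microscopy; n = 3.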

[5] = system: NRCFs; assay: Wound scratch migration assay; format: cell-based, rat; conditions: C-34 1 μmol/L or JQ1 0.2 μmol/L, Ang II 12 or 24 h
[6] = system: TGF-β1/Smad2/3 signaling pathway; assay: Ang II-induced TGF-β1/Smad2/3 signaling in NRCFs; format: cell-based, rat; conditions: pretreatment, Western blot
Method in brief: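 Fibroblasts from hearts of 1–3-day-old neonatal SD rats: trypsin (0.8 mg/mL, 4 °C overnight), then collagenase II (0.8 mg/mL), 2 h differential plating. Treated cells lysed in RIPA, protein by BCA, 10% SDS-PAGE, nitrocellulose, 5% nonfat milk block 2 h, primary antibodies 4 °C overnight, secondary 1:10,000 2 h, chemiluminescence, densitometry.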

[7] = system: MV4-11 and RS411 acute leukemia xenograft models; conditions: 5 mg/kg; cited from earlier work
[8] = MTT cytotoxicity / cell viability in NRCFs; format: cell-based; conditions: Sprague-Dawley, rat, primary neonatal rat cardiac fibroblasts (NRCFs)
[9] = MTT cytotoxicity / cell viability in NRCMs; format: cell-based; conditions: Sprague-Dawley, rat, primary neonatal rat cardiac myocytes (NRCMs)
[10] = In vivo pharmacokinetic study; set-up: species or system male Sprague-Dawley rats; conditions: for CL_F_pred / Vz_F_pred: rats
Method in brief: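 Male SD rats (n = 3) dosed iv at 2 mg/kg or orally at 10 mg/kg. Plasma separated by centrifugation at 4 °C, 6000 rpm, 8 min, and analysed by LC–MS. Parameters reported as mean ± SD.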

[11] = male, Sprague-Dawley, rat, plasma, iv, 2 mg/kg
[12] = male, Sprague-Dawley, rat, plasma, po, 10 mg/kg

IC50 [1] [µM]	Compound	other results
3.05 ± 0.484	O=C(O)c1ccc(Nc2nc(-c3ccc(Cl)cc3)c3ccccc3n2)cc1 [Compound 13]	
8.314 ± 0.016	OCCNc1nc(-c2ccc(Cl)cc2)c2ccccc2n1 [Compound 6]	
7.02 ± 0.517	Clc1ccc(-c2nc(Nc3ccc(Br)cc3)nc3ccccc23)cc1 [Compound 18]	
3.88 ± 0.589	O=S(=O)(c1ccc(Nc2nc(-c3ccc(Cl)cc3)c3ccccc3n2)cc1)N1CCOCC1 [Compound 20]	
3.07 ± 0.584	O=C(c1ccc(Nc2nc(-c3ccc(F)cc3)c3ccccc3n2)cc1)N1CCOCC1 [Compound 50]	
5.27 ± 0.367	CC(C)c1ccc(Nc2nc(-c3ccc(F)cc3)c3ccccc3n2)cc1 [Compound 45]	
12.9 ± 0.947	CC(C)c1ccc(Nc2nc(-c3ccc(Cl)cc3)c3ccccc3n2)cc1 [Compound 17]	
9.04 ± 0.956	COC(=O)c1ccc(CNc2nc(-c3ccc(Cl)cc3)c3ccccc3n2)cc1 [Compound 11]	
0.589 ± 0.052	NS(=O)(=O)c1ccccc1Nc1nc(-c2ccc(F)cc2)c2ccccc2n1 [Compound 29]	IC50 [2]: 0.615 ± 0.127 µM
8.12 ± 0.084	COc1ccc(-c2nc(Nc3ccc(S(N)(=O)=O)cc3)nc3ccccc23)cc1 [Compound 35, 4-((4-(4-Methoxyphenyl)quinazolin-2-yl)amino)benzenesulfonamide]	
4.76 ± 0.678	NS(=O)(=O)c1ccc(Nc2nc(-c3cccc4ccccc34)c3ccccc3n2)cc1 [Compound 41, 4-((4-(Naphthalen-1-yl)quinazolin-2-yl)amino)benzenesulfonamide]	
8.62 ± 0.164	Cc1ccc(Nc2nc(-c3ccc(Cl)cc3)c3ccccc3n2)cc1 [Compound 16]	
4.31 ± 0.18	Oc1ccc(Nc2nc(-c3ccc(Cl)cc3)c3ccccc3n2)cc1 [Compound 14]	
5.17 ± 0.614	COC(=O)c1ccc(-c2nc(Nc3ccc(S(N)(=O)=O)cc3)nc3ccccc23)cc1 [Compound 38]	
10.3 ± 1.01	NS(=O)(=O)c1ccc(Nc2nc(-c3ccccc3)c3ccccc3n2)cc1 [Compound 32, 4-((4-Phenylquinazolin-2-yl)amino)benzenesulfonamide]	
1.33 ± 0.628	O=S(=O)(c1ccc(Nc2nc(-c3ccc(F)cc3)c3ccccc3n2)cc1)N1CCOCC1 [Compound 49]	IC50 [2]: 5.95 ± 0.248 µM
4.55 ± 0.658	NC(=O)CNc1nc(-c2ccc(Cl)cc2)c2ccccc2n1 [Compound 8]	fold more potent than compound 5 (BRD4(2) IC50) ([1]; vs compound 5): about 4 fold
2.07 ± 0.625	O=C(O)c1ccc(CNc2nc(-c3ccc(F)cc3)c3ccccc3n2)cc1 [Compound 44, 4-(((4-(4-Fluorophenyl)quinazolin-2-yl)amino)methyl)benzoic acid]	IC50 [2]: 5.13 ± 0.626 µM
3.33 ± 0.522	COC(=O)c1ccc(-c2nc(Nc3ccccc3S(N)(=O)=O)nc3ccccc23)cc1 [Compound 39]	
3.65 ± 0.562	CNC(=O)c1ccc(-c2nc(Nc3ccc(S(N)(=O)=O)cc3)nc3ccccc23)cc1 [Compound 37]	
13.3 ± 1.12	Clc1ccc(-c2nc(NCc3ccco3)nc3ccccc23)cc1 [Compound 10]	
18.63 ± 0.047	NS(=O)(=O)c1ccc(CCNc2nc(-c3ccc(F)cc3)c3ccccc3n2)cc1 [Compound 47]	
13.6 ± 1.13	Cc1ccc(-c2nc(Nc3ccc(S(N)(=O)=O)cc3)nc3ccc(C)cc23)cc1 [Compound 34, 4-((6-Methyl-4-(p-tolyl)quinazolin-2-yl)amino)benzenesulfonamide]	
0.688 ± 0.016	N#Cc1ccc(-c2nc(Nc3ccc(S(N)(=O)=O)cc3)nc3ccccc23)cc1 [Compound 30]	IC50 [2]: 0.588 ± 0.024 µM

IC50 [1] [µM]	Compound	other results
> 20	NS(=O)(=O)c1ccc(Nc2nc(-c3ccc(OCc4ccccc4)cc3)c3ccccc3n2)cc1 [Compound 42, 4-((4-(4-(Benzyloxy)phenyl)quinazolin-2-yl)amino)benzenesulfonamide]	
1.53 ± 0.185	NS(=O)(=O)c1ccc(Nc2nc(-c3ccc(Cl)cc3)c3ccccc3n2)cc1 [Compound 19]	fold more active in comparison to compound 15 (BRD4(2) IC50) ([1]; vs compound 15): about 7 fold; IC50 [2]: 3.37 ± 0.528 µM
12.4 ± 1.09	CC(C)(CO)Nc1nc(-c2ccc(Cl)cc2)c2ccccc2n1 [Compound 7]	
19.7 ± 1.3	NS(=O)(=O)c1ccc(Nc2nc(-c3ccccc3Cl)c3ccccc3n2)cc1 [Compound 23]	
9.91 ± 0.996	COc1ccc(-c2nc(Nc3ccccc3S(N)(=O)=O)nc3ccccc23)cc1 [Compound 36]	
3.21 ± 0.206	NS(=O)(=O)c1ccccc1Nc1nc(-c2ccc(Br)cc2)c2ccccc2n1 [Compound 27]	
	Cc1sc2c(c1C)C(c1ccc(Cl)cc1)=N[C@@H](CC(=O)OC(C)(C)C)c1nnc(C)n1-2 [JQ1]	BRD4 thermal stabilization (CETSA, Western blot) [3]: in close accordance with that obtained for JQ1; α-SMA fluorescence intensity after Ang II stimulation [4]: this effect was reversed; Ang II-induced cell migration (wound scratch assay) [5]: effectively inhibited the enhanced cell migration induced by Ang II; Ang II-induced upregulation of TGF-β1, p-Smad2 and p-Smad3 [6]: comparable to those by JQ1 treatment
15.1 ± 1.18	NS(=O)(=O)c1ccc(Nc2nc(-c3cccc(Cl)c3)c3ccccc3n2)cc1 [Compound 24]	
14.8 ± 1.17	Clc1ccc(-c2nc(NCCc3c[nH]c4ccccc34)nc3ccccc23)cc1 [Compound 9]	
9.85 ± 0.993	NS(=O)(=O)c1ccc(Nc2nc(Nc3ccc(Br)cc3)c3ccccc3n2)cc1 [Compound 52]	fold decrease on potency vs compound 26 (BRD4(2) IC50) ([1]; vs compound 26): ~6 fold
> 20	NS(=O)(=O)c1cccc(Nc2nc(-c3ccc(Cl)cc3)c3ccccc3n2)c1 [Compound 21]	
7.62 ± 0.882	COC(=O)c1cccc(-c2nc(Nc3ccc(S(N)(=O)=O)cc3)nc3ccccc23)c1 [Compound 40]	
0.925 ± 0.081	O=C(O)c1ccc(Nc2nc(-c3ccc(F)cc3)c3ccccc3n2)cc1 [Compound 43, 4-((4-(4-Fluorophenyl)quinazolin-2-yl)amino)benzoic acid]	IC50 [2]: 4.47 ± 0.361 µM
1.63 ± 0.212	NS(=O)(=O)c1ccc(Nc2nc(-c3ccc(Br)cc3)c3ccccc3n2)cc1 [Compound 26]	IC50 [2]: 1.6 ± 0.205 µM
	Cc1nnc2n1-c1sc(C#Cc3cnn(CCCC#Cc4cccc5c4CN(C4CCC(=O)NC4=O)C5=O)c3)c(Cc3ccccc3)c1COC2 (stereo not drawn) [QCA570]	tumor regression [7]: complete and long-lasting tumor regression
3.23 ± 0.089	Cc1ccc(-c2nc(Nc3ccc(S(N)(=O)=O)cc3)nc3ccccc23)cc1 [Compound 33, 4-((4-(p-Tolyl)quinazolin-2-yl)amino)benzenesulfonamide]	
12.6 ± 0.307	Cc1ccc2nc(Nc3ccc(S(N)(=O)=O)cc3)nc(-c3ccc(Cl)cc3)c2c1 [Compound 25]	
7.05 ± 0.848	COC(=O)c1ccc(Nc2nc(-c3ccc(Cl)cc3)c3ccccc3n2)cc1 [Compound 12]	
6.69 ± 0.825	O=S(=O)(c1ccccc1Nc1nc(-c2ccc(F)cc2)c2ccccc2n1)N1CCOCC1 [Compound 48]	
6.12 ± 0.258	NS(=O)(=O)c1ccc(CNc2nc(-c3ccc(F)cc3)c3ccccc3n2)cc1 [Compound 46]	
10.6 ± 0.367	Clc1ccc(-c2nc(Nc3ccccc3)nc3ccccc23)cc1 [Compound 15]	
0.242 ± 0.049	NS(=O)(=O)c1ccc(Nc2nc(-c3ccc(F)cc3)c3ccccc3n2)cc1 [Compound 28]	IC50 [2]: 0.286 ± 0.046 µM; IC50 at 24 h [8]: 48.2 ± 1.68 µM; IC50 at 24 h [9]: 19.1 ± 1.4 µM; BRD4 thermal stabilization (CETSA, Western blot) [3]: could efficiently stabilize BRD4 from 43 to 61 °C; AUC(0-inf) [10, 11]: 7130 ng·h/mL; AUC(0-t) [10, 11]: 7100 ng·h/mL; Cmax [10, 11]: 2820 ng/mL; MRT last [10, 11]: 3.46 h; half-life [10, 11]: 3.13 h; bioavailability ([10]; male, Sprague-Dawley, rat, plasma, oral, 10 mg/kg): 43.1%; AUC(0-inf) [10, 12]: 15400 ng·h/mL; AUC(0-t) [10, 12]: 15300 ng·h/mL; Cmax [10, 12]: 2170 ng/mL; MRT last [10, 12]: 4.27 h; Tmax [10, 12]: 2.67 h; half-life [10, 12]: 1.77 h; CL_F_pred ([10]; iv 2 mg/kg): 4.67 mL/min/kg; Vz_F_pred ([10]; iv 2 mg/kg): 1.27 L/kg; CL_F_pred ([10]; po 10 mg/kg): 12 mL/min/kg; Vz_F_pred ([10]; po 10 mg/kg): 1.77 L/kg
0.424 ± 0.038	NS(=O)(=O)c1ccc(Nc2nc(-c3ccc(C(F)(F)F)cc3)c3ccccc3n2)cc1 [Compound 31]	IC50 [2]: 0.687 ± 0.054 µM
